# In ChEMBL document CHEMBL1156235, “A novel class of antihyperlipidemic agents with low density lipoprotein receptor up-regulation via the adaptor protein autosomal recessive hypercholesterolemia” (J Med Chem, 2010):
# Active and inactive are the calls of the source. The rule behind the calls is not given here.
# Key:
# [1] = molecular target: T1, Sterol O-acyltransferase 1 (Rattus norvegicus, UniProt O70536); experiment: Inhibition of rat macrophages ACAT
# T1 sequence (O70536 whole entry): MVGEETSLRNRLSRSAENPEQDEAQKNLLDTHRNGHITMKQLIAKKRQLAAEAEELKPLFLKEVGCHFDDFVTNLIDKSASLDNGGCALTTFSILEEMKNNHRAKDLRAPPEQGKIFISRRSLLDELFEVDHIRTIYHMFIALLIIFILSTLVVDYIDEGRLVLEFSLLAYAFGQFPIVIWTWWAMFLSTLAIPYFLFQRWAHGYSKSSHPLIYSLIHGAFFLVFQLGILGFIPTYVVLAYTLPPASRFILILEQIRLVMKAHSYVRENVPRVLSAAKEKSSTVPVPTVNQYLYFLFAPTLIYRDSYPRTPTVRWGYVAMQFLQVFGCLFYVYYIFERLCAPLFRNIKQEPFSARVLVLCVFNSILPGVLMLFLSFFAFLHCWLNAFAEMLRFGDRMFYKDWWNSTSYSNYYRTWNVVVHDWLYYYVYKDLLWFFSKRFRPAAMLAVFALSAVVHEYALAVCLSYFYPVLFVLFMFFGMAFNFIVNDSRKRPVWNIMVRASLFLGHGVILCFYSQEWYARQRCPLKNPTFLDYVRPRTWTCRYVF
# Method in brief: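 ACAT was taken from rat macrophages, and inhibition was measured once (n = 1).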
# HepG2 [2] = experiment: Upregulation of LDL receptor expression in human HepG2 cells assessed as DiI-LDL uptake after 19 hrs; type: functional; details: HepG2, 19 h
# Method in brief: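 HepG2 cells were grown 2-3 days in DMEM/F-12 with 10% FBS, then given compound in medium with 10% delipoprotein serum for 19 h at 37 °C. DiI-labelled human LDL was then added for 5 h, with 30-50-fold unlabelled LDL defining nonspecific uptake. Specific fluorescence per protein is expressed as % of control. EC25 is the concentration giving 25% up-regulation (n = 1).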
# [3] = Solubility in phosphate buffer at pH 7.4 by HPLC analysis; type: physicochemical
# Method in brief: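 Solubility in phosphate buffer was measured at room temperature, with the dissolved amount quantified by HPLC.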
# [4] = Cmax in hamster at 10 mg/kg; type: ADME, organism-based; design: dose 10 mg/kg; details: cricetinae, in vivo
# Method in brief: (§1)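 Male hamsters received a single oral dose of 10 mg/kg as the sodium salt, and serum drug concentration was followed over time. Values are mean ± SEM, n = 3.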
# [5] = AUC (0 to 360 mins) in hamster at 10 mg/kg; type: ADME, organism-based; design: time < 6 hr, dose 10 mg/kg; details: cricetinae, plasma; method in brief: as §1
# Hamster [6] = experiment: Antihyperlipidemic activity in high-cholesterol diet fed po dosed hamster model assessed as reduction of plasma total LDL cholesterol level administered qd for 7 days; type: functional, organism-based; details: Cricetinae
# Method in brief: (§2)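 Hamsters fed a rich diet for 1 week were dosed orally by gavage once daily for 1 week. Plasma total cholesterol and LDL-C were then measured. Values are mean ± SEM.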
# Hamster [7] = experiment: Antihyperlipidemic activity in high-cholesterol diet fed po dosed hamster model assessed as reduction of plasma total cholesterol level administered qd for 7 days; type: functional, organism-based; details: Cricetinae; method in brief: as §2
# HepG2 [8] = experiment: Upregulation of LDL receptor expression in human HepG2 cells at 1 uM in presence of ARH-specific siRNA; type: functional, cell-based
# Hamster [9] = experiment: Antihyperlipidemic activity in high-cholesterol diet fed hamster model assessed as reduction of plasma total LDL cholesterol level at 10 mg/kg, po administered qd for 7 days; type: functional, Cricetinae; design: scale not given: the % may be the effect or the level left; method in brief: as §2
# Hamster [10] = experiment: Antihyperlipidemic activity in high-cholesterol diet fed hamster model assessed as reduction of plasma total LDL cholesterol level at 30 mg/kg, po administered qd for 7 days; type: functional, Cricetinae; design: scale not given: the % may be the effect or the level left; method in brief: as §2
# Hamster [11] = experiment: Antihyperlipidemic activity in high-cholesterol diet fed hamster model assessed as reduction of plasma total cholesterol level at 10 mg/kg, po administered qd for 7 days; type: functional, Cricetinae; design: scale not given: the % may be the effect or the level left; method in brief: as §2
# Hamster [12] = experiment: Antihyperlipidemic activity in high-cholesterol diet fed hamster model assessed as reduction of plasma total cholesterol level at 30 mg/kg, po administered qd for 7 days; type: functional, Cricetinae; design: scale not given: the % may be the effect or the level left; method in brief: as §2
# HepG2 [13] = experiment: Increase of [125I]LDL cholesterol degradation in human HepG2 cells; type: functional, cell-based
# Hamster [14] = experiment: Antihyperlipidemic activity in high-cholesterol diet fed hamster model assessed as reduction of plasma total LDL cholesterol level at 3 mg/kg, po administered qd for 7 days; type: functional, Cricetinae; design: scale not given: the % may be the effect or the level left; method in brief: as §2
# Hamster [15] = experiment: Antihyperlipidemic activity in high-cholesterol diet fed hamster model assessed as reduction of plasma total cholesterol level at 3 mg/kg, po administered qd for 7 days; type: functional, Cricetinae; design: scale not given: the % may be the effect or the level left; method in brief: as §2
# Hamster [16] = experiment: Antihyperlipidemic activity in high-cholesterol diet fed hamster model assessed as reduction of plasma total cholesterol level at 1 mg/kg, po administered qd for 7 days; type: functional, Cricetinae; design: scale not given: the % may be the effect or the level left; method in brief: as §2
# HepG2 [17] = experiment: Increase of [125I]LDL cholesterol degradation in human HepG2 cells at 0.1 uM; type: functional
# Hamster [18] = experiment: Antihyperlipidemic activity in high-cholesterol diet fed hamster model assessed as reduction of plasma total LDL cholesterol level at 1 mg/kg, po administered qd for 7 days; type: functional, Cricetinae; design: scale not given: the % may be the effect or the level left; method in brief: as §2
# HepG2 [19] = experiment: Increase of [125I]LDL cholesterol degradation in human HepG2 cells at 0.01 uM; type: functional
# HepG2 [20] = experiment: Increase of [125I]LDL cholesterol degradation in human HepG2 cells at 1 uM; type: functional
Structure (SMILES),IC50 [1],EC25 (HepG2 [2]),solubility [3],further results
COc1cccc(C2(C(=O)NS(=O)(=O)Oc3ccccc3C3CCCC3)CCN(c3ccccc3OC)CC2)c1,> 1000 nM,690 nM,,
COc1cccc(C2(C(=O)NS(=O)(=O)Oc3c(C)cccc3C)CCN(c3ccccc3OC)CC2)c1,410 nM,> 10000 nM,,
COc1cccc(C2(C(=O)NS(=O)(=O)Oc3c(C(C)C)cccc3C(C)C)CCN(c3nc4ccccc4s3)CC2)c1,> 1000 nM,260 nM,3 µg/mL,
CCCOc1cccc(C2(C(=O)NS(=O)(=O)Oc3c(C(C)C)cccc3C(C)C)CCN(c3ncccn3)CC2)c1,,> 10000 nM,< 0.3 µg/mL,
COc1cccc(C2(C(=O)NS(=O)(=O)Oc3c(C(C)C)cccc3C(C)C)CCN(c3nccc(C(F)(F)F)n3)CC2)c1,> 1000 nM,> 10000 nM,,
COc1cccc(C2(C(=O)NS(=O)(=O)Oc3c(C(C)C)cccc3C(C)C)CCN(c3ncccc3OC)CC2)c1,> 1000 nM,> 10000 nM,,
COc1cccc(C2(C(=O)NS(=O)(=O)Oc3ccccc3C)CCN(c3ccccc3OC)CC2)c1,> 1000 nM,3880 nM,,
CCCc1cnc(N2CCC(C(=O)NS(=O)(=O)Oc3c(C(C)C)cccc3C(C)C)(c3cccc(OC)c3)CC2)nc1,> 1000 nM,> 10000 nM,,
COc1cccc(C2(C(=O)NS(=O)(=O)Oc3c(C(C)C)cccc3C(C)C)CCN(c3ccccc3OC)CC2)c1.Cl,,,,Cmax [4]: 300 ng/mL; AUC(0-t) at 6 h [5]: 690 ng·h/mL
COc1cccc(C2(C(=O)NS(=O)(=O)Oc3c(C(C)C)cccc3C(C)C)CCN(C(C)=O)CC2)c1,> 1000 nM,> 10000 nM,,
CC(C)c1cccc(C(C)C)c1OS(=O)(=O)NC(=O)C1(c2cccc(OCCO)c2)CCN(c2ncccn2)CC1,,1500 nM,> 200 µg/mL,
COc1cccc(C2(C(=O)N(C)S(=O)(=O)Oc3c(C(C)C)cccc3C(C)C)CCN(c3ncccn3)CC2)c1,> 1000 nM,> 10000 nM,< 0.3 µg/mL,
COc1cccc(C2(C(=O)NS(=O)(=O)Oc3c(C(C)C)cccc3C(C)C)CCN(C)CC2)c1,> 1000 nM,> 10000 nM,,
COc1cccc(C2(C(=O)NS(=O)(=O)Oc3ccccc3)CCN(c3ccccc3OC)CC2)c1,> 1000 nM,> 10000 nM,,
COc1cccc(C2(C(=O)Nc3c(C(C)C)cccc3C(C)C)CCN(c3ccccc3OC)CC2)c1,> 1000 nM,> 10000 nM,,
CC(C)c1cccc(C(C)C)c1OS(=O)(=O)NC(=O)C1(c2cccc(OCCCO)c2)CCN(c2ncccn2)CC1,,> 10000 nM,> 200 µg/mL,
COc1cccc(C2(C(=O)NS(=O)(=O)Oc3c(C(C)C)cccc3C(C)C)CCN(c3ccccc3OC)CC2)c1 [listing 1 of 2 here],,,,Activity (Hamster [6]): Dose-dependent effect; Activity (Hamster [7]): Dose-dependent effect

Structure (SMILES),IC50 [1],EC25 (HepG2 [2]),solubility [3],further results
COc1cccc(C2(C(=O)[N-]S(=O)(=O)Oc3c(C(C)C)cccc3C(C)C)CCN(c3ncccn3)CC2)c1.[Na+],,,230 µg/mL,Cmax [4]: 290 ng/mL; AUC(0-t) at 6 h [5]: 1090 ng·h/mL
CCCc1ccccc1OS(=O)(=O)NC(=O)C1(c2cccc(OC)c2)CCN(c2ccccc2OC)CC1,> 1000 nM,4070 nM,,
CC(C)c1cccc(C(C)C)c1OS(=O)(=O)NC(=O)C1(c2cccc(O)c2)CCN(c2ncccn2)CC1,,> 10000 nM,200 µg/mL,
CC(C)c1c(C(=O)Nc2ccccc2)c(-c2ccccc2)c(-c2ccc(F)cc2)n1CC[C@@H](O)C[C@@H](O)CC(=O)O,,,,Activity (HepG2 [8]): Active
COc1cccc(C2(C(=O)NS(=O)(=O)Oc3c(C(C)C)cccc3C(C)C)CCN(c3ccccc3OC)CC2)c1 [listing 2 of 2 here],330 nM,370 nM,,Cmax [4]: 13 ng/mL; Activity (Hamster [9]): -18%; Activity (Hamster [10]): -25%; Activity (Hamster [11]): -10%; Activity (Hamster [12]): -17%
COc1cccc(C2(C(=O)NS(=O)(=O)Oc3c(C(C)C)cccc3C(C)C)CCNCC2)c1,> 1000 nM,> 10000 nM,,
COc1cccc(C2(C(=O)NS(=O)(=O)Oc3c(C(C)C)cccc3C(C)C)CCN(c3ncc(Br)cn3)CC2)c1,> 1000 nM,610 nM,< 0.1 µg/mL,
COc1cccc(C2(C(=O)NS(=O)(=O)Oc3c(C(C)C)cccc3C(C)C)CCN(c3ccccc3)CC2)c1,> 1000 nM,1520 nM,180 µg/mL,
COc1cccc(C2(C(=O)NS(=O)(=O)Oc3c(C(C)C)cccc3C(C)C)CCN(c3ncccn3)CC2)c1 [listing 1 of 2 here],,,,Activity (HepG2 [13]): Dose-dependent effect; Activity (Hamster [6]): Dose-dependent effect; Activity (HepG2 [8]): inactive; Activity (Hamster [7]): Dose-dependent effect
COc1cccc(C2(C(=O)NS(=O)(=O)Oc3c(C(C)C)cccc3C(C)C)CCN(c3nccc(C)n3)CC2)c1,> 1000 nM,500 nM,200 µg/mL,
COc1cccc(C2(C(=O)NS(=O)(=O)Oc3c(C(C)C)cccc3C(C)C)CCN(c3ncccn3)CC2)c1 [listing 2 of 2 here],> 1000 nM,47 nM,,Activity (Hamster [14]): -27%; Activity (Hamster [15]): -12%; Activity (Hamster [16]): -8%; Activity (Hamster [9]): -38%; Activity (HepG2 [17]): 136%; Activity (Hamster [18]): -24%; Activity (HepG2 [19]): 119%; Activity (Hamster [11]): -17%; Activity (HepG2 [20]): 140%
COc1cccc(C2(C(=O)NS(=O)(=O)Nc3c(C(C)C)cccc3C(C)C)CCN(c3ccccc3OC)CC2)c1,> 1000 nM,> 10000 nM,,
COc1cccc(C2(C(=O)[N-]S(=O)(=O)Oc3c(C(C)C)cccc3C(C)C)CCN(c3ccccc3OC)CC2)c1.[Na+],,,,Cmax [4]: 420 ng/mL; AUC(0-t) at 6 h [5]: 1160 ng·h/mL
COc1cccc(C2(C(=O)NS(=O)(=O)Oc3c(C(C)C)cccc3C(C)C)CCN(C(=O)c3ccccc3)CC2)c1,> 1000 nM,> 10000 nM,,
CCOc1cccc(C2(C(=O)NS(=O)(=O)Oc3c(C(C)C)cccc3C(C)C)CCN(c3ncccn3)CC2)c1,,3100 nM,69 µg/mL,
CCCCn1c(=O)c(NC(=O)Nc2c(C(C)C)cc(N)cc2C(C)C)c(-c2cccc(OCCCO)c2)c2cccnc21.Cl.O,31 nM,490 nM,,Activity (Hamster [9]): -31%; Activity (Hamster [11]): -29%
